According to the array DNA melting data of Ke et al. (doi:10.1101/2024.01.08.574731):

What was measured:
[1] = folding enthalpy; higher = less favourable; fluorescence melt of hairpins on a sequencing array, two-state fit; conditions: sodium 0.088 M
Procedure, shortened: (§1)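 Hairpins were imaged by Cy3 fluorescence on a sequenced MiSeq flow cell with annealed Cy3 and quencher oligos, in 50 mM Na-HEPES pH 8.0, 25 mM NaCl, in 2.5 °C steps up to 60 °C. Bootstrapped two-state fits of normalised signals gave melting temperature and folding enthalpy. Four replicates were combined by inverse variance, and fitted temperatures were raised by 9.35 °C to match UV melts.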

[2] = melting temperature; fluorescence melt of hairpins on a sequencing array, two-state fit, raised by 9.35 °C to match UV melts; conditions: sodium 0.088 M
Procedure, shortened: as §1

Sequence	folding enthalpy [1] [kcal/mol]	Tm [2] [°C]
GGTTATGAAAATAACC ((((((....))))))	-31.8	50.9
GATCTATAATAGATC ((((((...))))))	-21.8	38.3
GCGTAGACGAAAGTCCGC (((..(((....))))))	-34.9	53.7
GATCAGGGGGCTGATC ((((((....))))))	-38.3	49.7
CGGCGACGGAAACGTCCG (((..(((....))))))	-17.4	38.5
GGCAGCGAAAGCTGGGCC ((((((....)))..)))	-13.1	52
GGCAGCGAAAGCTAGGCC ((((((....)))..)))	-28.6	55.3
GCATAAGGAAACTCATGC ((((.((....)).))))	-25.2	30.7
GGGGTGGCGAAAGCCCCC (((..(((....))))))	-14.2	62.9
GCGTTCGCACGC ((((....))))	-18.8	56.5
GCTTTCGAAAGAAAAAGC ((((((....)))..)))	-26.6	36
GCATCCGCGAAAGCGTGC (((..(((....))))))	-10.9	40.3
GAAAACGCGAAAGCGTTC (((..(((....))))))	-8.84	41.1
GCAATCGAAAGATAGTGC ((((((....)))..)))	-22.9	32
GCCCGGCGAAAGCCTTGC ((..(((....)))..))	-8.46	35.7
GTGCTTCGAAAGAATCAC (((.(((....))).)))	-35.5	41.6
GCTGCGCGAAAGCGTGGC ((..(((....)))..))	-24.3	65.9
GATCTTTTGGAAGATC ((((((....))))))	-34.1	44.3
GACCCCGAAAGGGGAGTC ((((((....)))..)))	-9.87	44.6
GATGGTGGAAACACTATC (((.(((....))).)))	-31	43.1
GAAGACCGAAAGGTGTTC (((.(((....))).)))	-33	52
GCGACGCTTCGC ((((....))))	-14.7	55.7
GGTGGGCGAAAGCCGACC (((.(((....))).)))	-19.6	61.9

Sequence	folding enthalpy [1] [kcal/mol]	Tm [2] [°C]
GCCTGCGCGAAAGCGGGC (((..(((....))))))	-15.4	55.5
GATCACACAAGTGATC ((((((....))))))	-42.4	56.2
GCGTAGCACGC ((((...))))	-11	68.2
CGGCCCGGAAACGGCCG (((.(((....))))))	-31	63.7
GAAGGAGGAAACTCTTTC (((.(((....))).)))	-20.7	31.6
GCACCGACGAAAGTCTGC (((..(((....))))))	-16.7	35.3
GCGCGGCGAAAGCTTCGC (((..((....))..)))	-20.8	55.8
GCTGCGGCGAAAGCCAGC (((..(((....))))))	-10.7	57.4
GGGGACGGAAACGTCCTC (.(((((....))))).)	-13.7	58.7
GAAGCCGAAAGGCTCTTC ((((((....)))..)))	-20.8	56.6
GGACGTCCGAAAGGATCC (((..(((....))))))	-14.9	25.8
GAAACGGGAAACCGTCTC ((.((((....)))).))	-13.5	32.9
GAAACGGAAACGTTTC ((((((....))))))	-39.8	55.3
GGCTGCGAAAGCATAGCC ((((((....)))..)))	-35.5	57.1
GCATAGGGAAACCTACGC ((.((((....)))).))	-27.9	35.9
GCGCCCGAAAGGGCCCGC ((((((....)))..)))	-9.91	44.7
GGGCACCGAAAGGTCCCC (((.(((....))).)))	-17.8	54.7
GAGGCTACGAAAGTACTC (((..(((....))))))	-10.2	23.8
GATCGTAGAACGATC ((((((...))))))	-36.6	55.2
GGAAATGGAAACACTTCC ((((.((....)).))))	-31.5	30.2
GATCGTCGTTACGATC ((((((....))))))	-36	55.6
GTTGACGAAAGTCTCAAC ((((((....)))..)))	-9.94	28
GCTGCTGGAAACAACAGC ((((.((....)).))))	-32.8	47.2

Sequence	folding enthalpy [1] [kcal/mol]	Tm [2] [°C]
GTAACTCGAAAGAGTAC (((.(((....))))))	-15	42.4
GGCTGACCGAAAGGTGCC (((..(((....))))))	-24.7	52.4
GCCTTCGAAAGAATGGGC ((((((....)))..)))	-28.1	42.5
GACCTGACGAAAGTCGTC (((..(((....))))))	-9.44	35.9
GAGGACCCGAAAGGGCTC (((..(((....))))))	-12	33.9
GACTGGGAAACCAGTC ((((((....))))))	-35.1	60.1
GGCATTGCGAAAGCAGCC (((..(((....))))))	-16.4	50.7
GCGACGCGAAAGCATAGC ((.(.((....)).).))	-18.8	62.7
GCGTGCTACGC ((((...))))	-18.7	62
GATCCTTCAGAGGATC ((((((....))))))	-48.2	51.6
GCCTCTGCGAAAGCAGGC (((..(((....))))))	-8.17	50
GTTTTCGGAAACGGAAAC ((((.((....)).))))	-27.1	47.1
GCGTGGGGAAACCCGCGC (((.(((....))).)))	-44.8	69
CGCGGATAGTCCGCG ((((((...))))))	-40.8	63.6
CAGGGGAAACCCTG (((((....)))))	-23.2	52.5
GGGAAAGCGAAAGCTCCC (((..(((....))))))	-20.9	51.8
GATCTGCACGCAGATC ((((((....))))))	-33.1	58.8
GCCGTGCGAAAGCTGGGC (((..((....))..)))	-19.9	59.5
GGATGTGGAAACACGTCC (((.(((....))).)))	-55.2	53
GAACTTGGAAACAAGCTC ((.((((....)))).))	-27.1	33.8
GATCTCCTAAGAGATC ((((((....))))))	-42.6	53.6
CGACGACGGAAACGTTCG (((..(((....))))))	-14.5	36.9
GATCCACGAAAGTGAATC (((.(((....))).)))	-24.2	42.4
